How the values were obtained:
[1] = biological target: T1, Human immunodeficiency virus type 1 reverse transcriptase (Human immunodeficiency virus 1, UniProt Q72547); assay: Tested for the inhibition of mutant type (Ile100) HIV-1 (IIIB) RT
[2] = biological target: T1, Human immunodeficiency virus type 1 reverse transcriptase; assay: Tested for the inhibition of wild type HIV-1 (IIIB) RT
[3] = biological target: T1, Human immunodeficiency virus type 1 reverse transcriptase; assay: Tested for the inhibition of mutant type (Cys181) HIV-1 (IIIB) RT
MT4 [4] = assay: Tested for the inhibition of wild type HIV-1 (IIIB) replication in MT-4 cells; format: functional; conditions: Homo sapiens, read-out: ED50 (the source's name)
Outline: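 MT-4 human T cells in RPMI 1640 with 10% fetal calf serum, penicillin and streptomycin, seeded at 2 × 10⁴ cells/well and infected with 10-20 TCID₅₀ HIV-1 IIIB per well. Compounds were added over a concentration range and cultures kept at 37 °C in CO₂. Viability was read by XTT at day 5 or 6, and activity was taken as reduction of viral cytopathic effect.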

MT4 [5] = assay: Inhibition of mutant type (Ile100) HIV-1 (IIIB) replication in MT-4 cells; format: functional; conditions: Homo sapiens, read-out: ED50 (the source's name)
Outline: (§1)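 MT-4 cells (human T cell line) in RPMI 1640 with 10% fetal calf serum, penicillin and streptomycin, seeded at 2 × 10⁴ cells/well. Infected with 10-20 TCID₅₀ of mutant HIV-1 IIIB per well, with the compound added at different concentrations. Incubated at 37 °C in CO₂. Cell viability read by XTT dye at day 5 or 6. Activity taken as the reduction in viral cytopathic effect, given as ED₅₀. Mutants were raised by passage in stepwise increasing concentrations of non-nucleoside RT inhibitors.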

MT4 [6] = assay: Inhibition of mutant type (Cys181) HIV-1 (IIIB) replication in MT-4 cells; format: functional; conditions: Homo sapiens, read-out: ED50 (the source's name); outline: as §1
MT4 [7] = assay: Inhibition of HIV-1(IIIB) variants (Ile100/Asn103) in HIV-1 MT-4 cells; format: functional; conditions: Homo sapiens, read-out: ED50 (the source's name); outline: as §1
MT4 [8] = assay: Inhibition of HIV-1(IIIB) variants (Ile100/Cys181) in HIV-1 MT-4 cells; format: functional; conditions: Homo sapiens, read-out: ED50 (the source's name); outline: as §1
MT4 [9] = assay: Inhibition of HIV-1(IIIB) variants (Ile100/Cys181 in HIV-1 MT-4 cells; format: functional; conditions: Homo sapiens, read-out: ED50 (the source's name); outline: as §1

Row | SMILES | IC50 [1] [nM] | IC50 [2] [nM] | IC50 [3] [nM] | EC50 (MT4 [4]) [nM] | EC50 (MT4 [5]) [nM] | EC50 (MT4 [6]) [nM] | EC50 (MT4 [7]) [µM] | EC50 (MT4 [8]) [nM] | EC50 (MT4 [9]) [µM]
1 | Fc1cc(F)c(CCNC(=S)Nc2ccc(Cl)cn2)c(F)c1 | 810 | 2 | 290 | 10 | 2000 | 1500 |  |  | 
2 | S=C(NCCc1c[nH]c2ccccc12)Nc1ccc(Br)cn1 | > 2500 | 30 | 320 | 110 | 3000 | 300 |  |  | 
3 | COc1ccc(F)c(CC/N=C(\S)Nc2ccc(Br)cn2)c1C#N | 50 | 1 | 50 | 3 | 250 | 40 | > 10 | > 10000 | 
4 | S=C(NCCn1nc2ccccc2n1)Nc1ccc(Br)cn1 | 2000 | 3 | 100 | 14 | 2000 | 1000 |  |  | 
5 | COc1ccc2[nH]cc(CC/N=C(\S)Nc3ccc(Br)cn3)c2c1 | > 2500 | 320 | 2500 | 500 | > 2000 | 900 |  |  | 
6 | Fc1ccoc1CC/N=C(\S)Nc1ccc(Cl)cn1 | 230 | 4 | 140 | 7 | 100 | 80 | > 10 | > 10000 | 
7 | Cn1cccc1CCNC(=S)Nc1ccc(Cl)cn1 | 2700 | 90 | 1400 | 250 | > 2000 | > 2000 |  |  | 
8 | COc1ccc(F)c(CC/N=C(\S)Nc2ccc(Cl)cn2)c1C#N | 1100 | 5 | 1100 | 11 | 400 | 100 |  |  | 
9 | O=C1c2ccccc2C(=O)N1CCNC(=S)Nc1ccc(Cl)cn1 | 280 | 1 | 130 | 5 | 200 | 40 | > 10 |  | 15
10 | Cc1cc2nn(CCNC(=S)Nc3ccc(Br)cn3)nc2cc1C | > 2500 | 150 | 100 | 220 | > 2000 | > 2000 |  |  | 
11 | CCOc1ccc(F)c(CC/N=C(\S)Nc2nc(C(F)(F)F)cs2)c1Cl | 7000 | 47 | 7000 | 70 | > 2000 | > 2000 |  |  | 
12 | Cn1cccc1CC/N=C(\S)Nc1ccc(C#N)cn1 | 3500 | 70 | 1100 | 110 | > 2000 | > 2000 |  |  | 
13 | CN(C)c1ccc(CC/N=C(\S)Nc2ccc(Br)cn2)c(F)c1C#N | 210 | 8 | 110 | 13 | 150 | 20 | 5.5 |  | 7.5
14 | COc1ccc(F)c(CCNC(=S)Nc2ccc(Br)cn2)c1OC | 430 | 7 | 85 | 12 | 3000 | 200 |  |  | 
15 | CN(C)c1ccc(F)c(CCNC(=S)Nc2ccc(Cl)cn2)c1F | 1900 | 8 | 190 | 40 | > 2000 | 700 |  |  | 
16 | CCOc1ccc(F)c(CCNC(=S)Nc2ccc(Br)cn2)c1F | 170 | 4 | 20 | 6 | 100 | 6 | > 10 | 1200 | 
17 | COCc1ccc(F)c(CCNC(=S)Nc2ccc(Br)cn2)c1F | 720 | 4 | 100 | 6 | 2500 | 300 |  |  | 
18 | CCOc1ccc(F)c(CCNC(=S)Nc2ccc(Cl)cn2)c1Cl | 130 | 6 | 30 | 8 | 600 | 7 |  |  | 
19 | CCOc1ccc(F)c(CCNC(=S)Nc2ccc(I)cn2)c1Cl | 420 | 8 | 130 | 15 | 3000 | 200 |  |  | 
20 | COc1ccc(OC)c(CCNC(=S)Nc2ccc(Cl)cn2)c1F | 80 | 1 | 54 | 2 | 9 | 3 | 1 | 1000 | 
21 | CCOc1cccc(F)c1CCNC(=S)Nc1ccc(Br)cn1 | 50 |  | 25 | 13 | 90 | 7 | 1.6 | 1000 | 

Row | SMILES | IC50 [1] [nM] | IC50 [2] [nM] | IC50 [3] [nM] | EC50 (MT4 [4]) [nM] | EC50 (MT4 [5]) [nM] | EC50 (MT4 [6]) [nM] | EC50 (MT4 [7]) [µM] | EC50 (MT4 [8]) [nM] | EC50 (MT4 [9]) [µM]
22 | CCOc1ccc(OCC)c(CCNC(=S)Nc2ccc(Br)cn2)c1 | 1650 | 18 | 707 | 18 | > 2000 | 800 |  |  | 
23 | CNC(=O)c1ccc(F)c(CC/N=C(\S)Nc2ccc(Br)cn2)c1F | > 2000 | 23 | > 2000 | 80 | > 2000 | 300 |  |  | 
24 | N#Cc1ccoc1CCNC(=S)Nc1ccc(Cl)cn1 | 2600 | 60 | 2600 | 20 | 700 | 200 |  |  | 
25 | O=C1c2c(Cl)ccc(Cl)c2C(=O)N1CCNC(=S)Nc1ccc(Cl)cn1 | 230 | 2 | 10 | 19 | > 2000 | > 2000 |  |  | 
26 | CCOc1c(Cl)cc(F)c(CCNC(=S)Nc2ccc(Br)cn2)c1Cl | 240 | 21 | 660 | 13 | 1000 | 20 |  |  | 
27 | COc1ccc(F)c(CCNC(=S)Nc2ccc(Br)cn2)c1F | 870 | 6 | 60 | 15 | 600 | 50 |  |  | 
28 | CCOc1ccc(OC)c(CCNC(=S)Nc2ccc(Cl)cn2)c1F | 160 | 5 | 34 | 5 | 90 | 9 | > 10 | > 10000 | 
29 | CC(=O)NCc1ccc(F)c(CCNC(=S)Nc2ccc(Br)cn2)c1F | > 2000 | 45 | > 2000 | 900 | > 2000 | > 2000 |  |  | 
30 | CCOc1ccc(F)c(F)c1CCNC(=S)Nc1ccc(Br)cn1 | 20 | 5 | 10 | 7 | 1500 | 200 | > 10 | > 10000 | 
31 | CCOc1ccc(F)c(CCNC(=S)Nc2ccc(C#N)cn2)c1Cl | 110 | 5 | 30 | 3 | 500 | 30 |  |  | 
32 | COc1ccc(F)c(CCNC(=S)Nc2ccc(C#N)cn2)c1C#N | 60 | 3 | 50 | 1 | 200 | 30 |  |  | 
33 | CCOc1ccc(Cl)c(CC/N=C(\S)Nc2ccc(Br)cn2)c1F | 90 | 2 | 9 | 18 | 900 | 50 | > 10 | > 10000 | 
34 | CCOc1ccc(F)c(CC/N=C(\S)Nc2ccc(Br)cn2)c1C#N | 140 | 2 | 210 | 4 | 40 | 5 | > 10 | 3000 | 
35 | CN(C)c1ccc(F)c(CCNC(=S)Nc2ccc(Br)cn2)c1F | 1900 | 7 | 170 | 40 | > 2000 | 1000 |  |  | 
36 | Fc1cccc(F)c1CCNC(=S)Nc1ccc(Br)cn1 | 50 |  | 30 | 13 | 600 | 150 |  |  | 
37 | CN(C)c1cc(F)c(CCNC(=S)Nc2ccc(Cl)cn2)c(F)c1 | 270 | 20 | 130 | 18 | 1500 | 900 |  |  | 
38 | CCc1cc(NCc2nc3c(Cl)ccc(Cl)c3o2)c(O)nc1C [L-697661] | 850 |  | 7700 | 65 | 850 | > 11000 |  |  | 
39 | Cc1ccnc2c1NC(=O)c1cccnc1N2C1CC1 [NEVIRAPINE] |  |  |  | 150 | 620 | 22000 | 8 | > 10000 | 
40 | CCOc1ccc(F)c(CCNC(=S)Nc2ccc(Br)cn2)c1Cl [THIOUREA, N-(5-BROMO-2-PYRIDINYL)-N'-(2-(2-CHLORO-3-ETHOXY-6-FLUOROPHENYL)ETHYL)-] | 190 | 12 | 50 | 7 | 400 | 30 |  |  | 
41 | S=C(NCCc1ccccn1)Nc1ccc(Br)cn1 [TROVIRDINE] |  |  |  | 20 |  |  |  |  | 

Reference: ChEMBL document CHEMBL1129452, “Phenethylthiazolylthiourea (PETT) compounds as a new class of HIV-1 reverse transcriptase inhibitors. 2. Synthesis and further structure-activity relationship studies of PETT analogs” (J Med Chem, 1996)
